# Screening data: PubChem, several laboratories
# AHR activator: AHR activators, primary screen, cell-based, luminescence, luciferase reporter, human | AHR-responsive luciferase reporter cells | actives 2.5% (n = 320,000) | activation, % at 5 µM | AID 2796, 2010; in the data active means activation above about 47%;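 further: 0% = vehicle wells and 100% = reference agonist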
# Mdm2 ligase inh: MDM2-luciferase reporter signal enhancers, primary screen, MDM2 E3 ligase inhibitor project, cell-based, luminescence, 1536-well. E3 ubiquitin-protein ligase Mdm2 (Homo sapiens), Q00987. cell-based MDM2 ubiquitination luciferase reporter, 2 h; 0 = plate control, 100 = twice control, blank-subtracted. AID 1230, 2008. actives 0.11% (n = 210,000). signal enhancement, % at 5 µM;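 active means signal enhancement of 30% or more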;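 further: luminescence tracks abundance of the self-degrading MDM2-luciferase fusion protein; higher signal means inhibition of MDM2 E3 ligase activity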
# Target sequence (Q00987 whole entry, looked up, the tested form may be a part): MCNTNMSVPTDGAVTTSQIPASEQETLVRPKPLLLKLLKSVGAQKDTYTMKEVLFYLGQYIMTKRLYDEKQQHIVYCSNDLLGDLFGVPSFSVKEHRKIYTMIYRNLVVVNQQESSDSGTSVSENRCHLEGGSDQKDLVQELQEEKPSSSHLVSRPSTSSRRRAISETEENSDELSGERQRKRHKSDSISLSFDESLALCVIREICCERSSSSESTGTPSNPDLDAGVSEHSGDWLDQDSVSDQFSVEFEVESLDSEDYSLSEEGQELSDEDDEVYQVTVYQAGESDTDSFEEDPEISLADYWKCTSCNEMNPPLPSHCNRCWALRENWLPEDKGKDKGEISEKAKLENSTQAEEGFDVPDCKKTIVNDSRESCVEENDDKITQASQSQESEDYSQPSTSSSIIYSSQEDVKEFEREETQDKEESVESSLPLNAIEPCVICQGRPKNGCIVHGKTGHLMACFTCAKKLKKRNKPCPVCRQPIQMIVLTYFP
#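 Assay system: stable mammalian line carrying autodegrading MDM2–luciferase fusion reporter; amount: 2000 cells seeded into each well; buffer or medium: DMEM; benchmarks: plate control and blank wells; signal: luciferase luminescence; timing: 2 h compound exposure at 37 °C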
# PERK inh: block of dimerizer-induced PERK translation repression, primary screen, PERK inhibitor project, CHO PERK-DD cells, SEAP luminescence, HTS; actives 0.17% (n = 220,000); CHO PERK-DD fusion, SEAP luminescence translation reporter; inhibition, % at 5.6 µM; Eukaryotic translation initiation factor 2-alpha kinase 3 (Homo sapiens), Q9NZJ5;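 active means inhibition above the mean inhibition of all tested compounds plus 3 SD, set separately per screening campaign, cut at about 2.9% in these data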;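 further: PERK kinase domain activated by AP20187 dimerizer at 100 nM; 0% = DMSO with dimerizer and 100% = rapamycin at 8.4 µM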
# NF-kB expr up: activators of NF-kB expression in neurons, primary screen, cell-based, HTS. human neuronal cells, NF-kB reporter expression; hits give high values. fold change at 12.5 µM. actives 1.6% (n = 190,000); in the data active means fold change above about 3.3
# APP 5'UTR act: activators of APP 5'UTR luciferase reporter, primary screen, SH-SY5Y cells | SH-SY5Y APP 5'UTR luciferase reporter, luminescence; zero percent = DMSO vehicle wells | AID 1276, 2008 | actives 1% (n = 190,000) | activation, % at 2 µM;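 active means activation above a set limit, based on mean plus 3 SD of controls, cut at about 140% in these data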
# STAT1 activator: STAT1 signaling activators, primary screen, cell-based, HTS, luciferase reporter. NIH 3T3 STAT1-luciferase reporter, IFN-gamma, luminescence; 100% = IFN-gamma alone, no compound. activation (% of control), % at 5.5 µM. actives 2.6% (n = 200,000). AID 932, 2007;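 active means activation above the screen-wide mean activation plus 3 SD, cut at about 130% in these data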;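 further: raw ratio to IFN-gamma control signal so 100% means no change and 0% no light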
# Numbers without * were called inactive; nt = not tested or not shown. Most compounds without a hit are left out; they make up all but 4.5% or so of the library.
SMILES,AHR activator,Mdm2 ligase inh,PERK inh,NF-kB expr up,APP 5'UTR act,STAT1 activator
NC(=O)c1ccc(Cn2c(C(=O)c3cc(Cl)c(N)c(Cl)c3)c3ccccc3[n+]2[O-])cc1,78*,nt,nt,nt,nt,nt
CN(C)c1cccc(C(=O)Nc2cccc(F)c2)c1,40,0,0,3,67,132*
COc1ccccc1NC(=O)c1ccc(NC(=O)C2CC2C)cc1 (stereo unspecified),-2,nt,nt,nt,nt,nt
CC(=O)NS(=O)(=O)c1ccc(N=c2ssc3c2-c2ccc(C)cc2NC3(C)C)cc1,3,-9,0,1.6,-4,134*
O=S(=O)(Nc1cc(S(=O)(=O)N2CCOCC2)ccc1NCC1CCCO1)c1ccccc1F (stereo unspecified),-1,nt,nt,nt,nt,nt
CC1CCc2c(sc3ncnc(NCCCOC(C)C)c23)C1 (stereo unspecified),61*,2,-1,1.2,6,99
Cc1ccc(-c2[nH]nc(N)c2N=Nc2ccccc2C)cc1,62*,-4,0,1.2,-40,104
Cc1nc(-c2ccccc2)sc1-c1n[nH]c(=S)n1C,93*,-12,0,1.1,16,99
COc1ccccc1NC(=O)Nc1nc(CC(=O)Nc2ccc(F)c(F)c2)cs1,52*,nt,nt,nt,nt,nt
O=C(N/N=C\C=C\c1ccco1)c1cc(-c2ccc3ccccc3c2)n[nH]1,30,-7,-1,2,30,133*
CCOc1ccc(-c2cc(C(=O)OC)[nH]n2)cc1,5,9,1,2.7,58,142*
O=[N+]([O-])c1cccc(-c2csc(Nc3ccccc3)n2)c1,48*,-8,-1,2.6,83,143*
C#CNC(=O)C1(CC=C)CCNCC1,-2,nt,nt,nt,nt,nt
COc1ccc(/C=N/NC(=O)Cc2n[nH]c(=O)[nH]c2=O)cc1,1,-1,3.0*,nt,nt,nt
CCOC(=O)N1CCN(Cc2nc3cc(NC(=O)CC(C)C)ccc3n2CC)CC1,-1,nt,nt,nt,nt,nt
CCN1C(=O)[C@H]2[C@@H](c3ccc(-c4ccccc4)cc3)N[C@@](CC(C)C)(C(=O)OC)[C@H]2C1=O,0,nt,nt,nt,nt,nt
O=c1[nH]c2ccc(NC(=S)Nc3ccc(F)cc3)cc2[nH]1,0,-12,1,nt,nt,nt
O=C(Nc1nc2ccc(Cl)cc2s1)C1CCCO1 (stereo unspecified),-3,-5,0,4.6*,102,144*
Cc1ccc2oc(Nc3nc(C)c(C)c(C)n3)nc2c1,1,-20,0,nt,nt,nt
COc1cc(-c2cc(-c3nnco3)c3ccccc3n2)cc(OC)c1OC,27,-4,-1,1.1,-12,100
COc1nc(NCCc2ccc(OC)c(OC)c2)nc(Nc2ccccc2)n1,48*,nt,nt,nt,nt,nt
Cc1nc2sc(C(=O)Nc3ccccc3)c(N)c2c(C)c1[N+](=O)[O-],29,-15,0,1.7,168*,126
CC(=O)c1ccc(S(=O)(=O)N2CCN(CC#N)CC2)cc1,0,-6,4.5*,nt,nt,nt
Cc1ccccc1-c1cnn(-c2cccc([N+](=O)[O-])c2)c1N,-3,-9,0,1.2,8,107
CSc1ccc(Cl)c(C(=O)Nc2ccc(Cl)cn2)c1,-2,1,0,1.2,-24,92
SMILES,AHR activator,Mdm2 ligase inh,PERK inh,NF-kB expr up,APP 5'UTR act,STAT1 activator
COC1C(C)=C(C)C(=O)N1Cc1ccc(F)cc1 (stereo unspecified),3,nt,nt,nt,nt,nt
CC(NC(=O)c1ccc([N+](=O)[O-])o1)C1CC2CCC1C2 (stereo unspecified),-3,nt,nt,nt,nt,nt
C=CCOc1ccc(/C=N/Nc2ccccn2)cc1OC,55*,-11,0,2.5,91,138*
C/C(N)=C(/C#N)C(=O)CSc1nnc(-c2ccc3c(c2)OCO3)o1,13,-42,0,6.9*,100,134*
Cc1nn2cc(-c3ccccc3)nc2s1,0,-15,1,5.4*,114,144*
CCOc1cccc(/C=C/c2ccc3cccc(O)c3n2)c1OC,76*,nt,nt,nt,nt,nt
Cc1cc2n(n1)C(c1ccco1)Nc1ccccc1-2 (stereo unspecified),4,-4,0,0.88,11,100
Cc1cc(NC(=O)C2Oc3ccccc3OC2C)no1 (stereo unspecified),16,-9,1,1.2,15,92
Cc1sc(N/N=C/c2cccnc2)nc1-c1ccc(Cl)cc1,-7,-13,1,1.4,11,109
CN(C)Cc1c(O)ccc2c(=O)c(-c3ccc(Cl)cc3)coc12,66*,nt,nt,nt,nt,nt
O=C(NC(=S)NCc1ccccc1)c1cccc(Cl)c1,0,nt,nt,nt,nt,nt
Nc1cc(C(=O)c2ccccc2)ccc1[N+](=O)[O-],-3,-7,-1,1.1,-7,105
FC(F)(F)c1cc(C(F)(F)F)c2ccc(Oc3ccccc3)nc2n1,-1,-6,0,1.1,7,104
COc1ccccc1NC(=O)c1ccc(-c2ccccc2[N+](=O)[O-])o1,27,-9,1,1.9,46,150*
Oc1ccccc1-c1cc(-c2ccc(F)cc2)n[nH]1,74*,nt,nt,nt,nt,nt
CC(C)(C)c1nc(SCC(=O)c2ccccc2)c2ccccc2n1,-2,2,-1,0.89,-3,97
O=C(CN1C(=O)NC2(CCCC2)C1=O)NCc1ccccc1,-1,nt,nt,nt,nt,nt
Cc1ccc(C)c(NC(=O)COC(=O)c2nc(Cl)ccc2Cl)c1,11,nt,nt,nt,nt,nt
CCOc1cc(C(=O)Nc2ccncc2)cc(OCC)c1OCC,26,-11,0,1.9,-15,92
CC(C)[C@]1(c2ccccc2)ON(c2ccccc2C(F)(F)F)C1=O,-1,nt,nt,nt,nt,nt
Cc1[nH]c2ccccc2c1N=Nc1ccc(F)cc1,67*,-9,0,1.4,24,108
CCOC(=O)N1CCC(NC(=O)c2cc3c(-c4ccc(Cl)cc4)nn(C)c3s2)CC1,33,-12,0,0.82,12,89
CC(=O)Nc1ccc(NC(=O)CCn2c(=S)oc3ccccc32)cc1,2,17,0,1.1,-15,105
Cc1ccc(NC(=O)O/N=C/c2c(C)nn(C(C)(C)C)c2C)cc1Cl,-8,-87,1,nt,nt,nt
COC1CCN(C(=O)c2ccc3oc(C(C)C)nc3c2)CC1,2,nt,nt,nt,nt,nt
C#CCN1C(=O)S/C(=C/C=C/c2ccc(N(C)C)cc2)C1=O,-1,-7,1,3.2,106,136*
Cc1ccc(C(=O)c2cc3ccccc3o2)cc1C,2,-5,0,3.7*,127,136*
NC(=O)c1ccc(Cn2c(C(=O)c3ccc(Cl)cc3)c3ccccc3[n+]2[O-])cc1,15,nt,nt,nt,nt,nt
COc1cc(C2C(C#N)=C(N)Oc3cc(O)ccc32)cc2c1OCO2 (stereo unspecified),4,-15,1,1.1,5,105
